Compounds with a hit are over-represented: about 1.5% of the library has one in this group of screens.
APJ antag = APJ receptor antagonism; AID 2521; inhibition, % at 20 µM; P35414; 330,000 tested, 0.32% active; CHO-K1 APJ beta-arrestin complementation, luminescence;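 active means inhibition above about 40% at 20 µM, limit read from the data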;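 further: cells challenged with 10 nM apelin-13 agonist together with compound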
EBI2 antag = antagonists of human EBI2 receptor; EBI2 beta-arrestin recruitment, luminescence, 7a,25-OHC stimulated; inhibition, % at 5 µM; AID 651636; P32249; 360,000 tested, 0.81% active; in the data active means inhibition above about 38%;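 further: enzyme fragment complementation signal reports receptor beta-arrestin coupling in cells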
APJ agonist = activates the human apelin receptor APJ. 330,000 tested, 0.11% active. activation, % at 20 µM. CHO-K1 APJ PathHunter beta-arrestin, luminescence; 0% DMSO wells, 100% apelin;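 active means activation more than six SD over the plate average, tested at 20 µM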
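Test system: CHO-K1 APJ beta-arrestin complementation cell line | Compound: Single test compound dose, 20 µM final, 1% DMSO | Incubation: Compound 90 min 25 °C, reagent 1 h | Measured by: beta-gal luminescence | Read-out basis: APJ–arrestin association signal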
CXCR6 block = blocks human CXCR6 beta-arrestin recruitment. AID 602244. inhibition, % at 20 µM. O00574. 360,000 tested, 0.36% active. CHO-K1 PathHunter CXCR6 beta-arrestin, luminescence; in the data active means inhibition above about 34%, passing the limit was not always enough;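 further: antagonist mode with CXCL16 agonist at 10 nM final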
Target sequence (O00574 whole entry, looked up): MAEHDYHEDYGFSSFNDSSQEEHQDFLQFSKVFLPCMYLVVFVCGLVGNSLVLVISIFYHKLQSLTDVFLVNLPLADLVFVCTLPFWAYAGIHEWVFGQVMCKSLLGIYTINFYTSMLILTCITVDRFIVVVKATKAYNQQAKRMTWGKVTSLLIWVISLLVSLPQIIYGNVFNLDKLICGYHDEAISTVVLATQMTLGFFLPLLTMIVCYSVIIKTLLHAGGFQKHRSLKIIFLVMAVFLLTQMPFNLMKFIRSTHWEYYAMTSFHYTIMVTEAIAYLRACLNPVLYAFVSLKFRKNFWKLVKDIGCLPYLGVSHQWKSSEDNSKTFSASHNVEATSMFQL
CCR6 antagonist = antagonists of human CCR6 receptor; inhibition, % at 20 µM; CHO-K1 CCR6 PathHunter beta-arrestin, luminescence, CCL20-stimulated; P51684; AID 493098; 340,000 tested, 0.49% active;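 active means compounds whose inhibition of the agonist-driven luminescence signal at 20 µM reaches about 50%, limit read from the data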;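 further: cells stimulated with CCL20 at 14 nM final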
EBI2 conf = EBI2 (human) antagonism, single concentration confirmation. shares compounds with EBI2 antag. EBI2 beta-arrestin luminescence, 7a,25-OHC antagonism. inhibition, % at 5 µM. 2,400 tested, 29% active;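 active means inhibition of at least 50%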
EBI2 agonist = activates EBI2, counter-screen for EBI2 antagonists. activation, % at 5 µM. 2,400 tested, under 10 active. AID 652000. EBI2-expressing cells, agonist mode, luminescence, 60 min; 0% vehicle, 100% 7α,25-dihydroxycholesterol control. shares compounds with EBI2 antag;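 active means activation of at least 50%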
bGal counter = counter-screen for EBI2 antagonists: E. coli beta-galactosidase inhibition; shares compounds with EBI2 antag; purified beta-galactosidase, luminescent Galacton Star, 15 min; inhibition, % at 5 µM; 2,400 tested, 1% active; AID 652176;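 active means replicate-average signal at least 3 plate SD below neutral wells, shown as high inhibition, flagging enzyme-inhibiting false positives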;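 further: higher means stronger loss of beta-gal luminescence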
Large screens that a line does not name were inactive (follow-up assays come after a bar, where shown).

COc1cccc(C(C(=O)NC2CCCC2)N2CCN(c3cc(C)nc4ccccc34)CC2)c1OC (stereo unspecified)	none (no result: APJ antag, APJ agonist, CXCR6 block, CCR6 antagonist)
CC1(C(=O)NS(=O)(=O)c2ccc(Br)cc2)CCN1C(=O)Cc1cccs1 (stereo unspecified)	none (no result: APJ antag, APJ agonist, CCR6 antagonist)
O=S(=O)(c1ccc(NC(=S)N/N=C/c2ccc(O)c(O)c2)cc1)N1CCOCC1	none
COc1ccccc1C(=O)NCCN1CCN(C(=O)c2ccccc2OC)CC1	none
Nc1ccn(CC(=O)NCCNc2ccc([N+](=O)[O-])cn2)c(=O)n1	none
CCOC(=O)C1=C(C)N(C)C(=O)NC1c1c(C)nn(-c2ccc(C)cc2)c1Cl (stereo unspecified)	none
COc1ccc(N(CC(=O)NCCSc2ccccc2)S(=O)(=O)c2ccccc2)cc1	EBI2 antag 88.2 | EBI2 conf 59.5 | EBI2 agonist inactive | bGal counter inactive
NS(=O)(=O)c1cccc(Nc2nc3ccccc3nc2NS(=O)(=O)c2ccc(Cl)cc2)c1	EBI2 antag 62.6 | EBI2 conf 52.9 | EBI2 agonist inactive | bGal counter inactive
CC1(C(=O)Nc2cccc3ncccc23)CCN1C(=O)Cc1ccc(-c2ccccc2)cc1 (stereo unspecified)	EBI2 antag 69.0 (no result: APJ antag, APJ agonist, CCR6 antagonist) | EBI2 conf inactive | EBI2 agonist inactive | bGal counter inactive
CC1(O)C(=O)C=C2C=C(c3ccc(C#N)cc3)OC=C2C1=O (stereo unspecified)	none (no result: EBI2 antag, CXCR6 block, CCR6 antagonist)
COc1ccc(N(CC(=O)NCCSCc2cccc(Cl)c2)S(C)(=O)=O)cc1Cl	none
COc1ccc(/C=C2\SC(N3CCCCC3)=NC2=O)cc1	EBI2 antag 54 | EBI2 conf inactive | EBI2 agonist inactive | bGal counter inactive
Cc1cc(C)c2oc(C(=O)N3CCN(Cc4ccccc4)CC3)cc(=O)c2c1	EBI2 antag 58.2 | EBI2 conf inactive | EBI2 agonist inactive | bGal counter inactive
O=C(/C=C/c1ccc2ccccc2n1)N1CCN(S(=O)(=O)c2ccc(F)cc2)CC1	EBI2 antag 50 | EBI2 conf inactive | EBI2 agonist inactive | bGal counter inactive
COc1ccc(-n2cc(C(=O)c3cc4ccccc4oc3=O)c(C(C)=O)n2)cc1	none
CC(Sc1nnc(Cc2cccs2)n1C)C(=O)Nc1ccc(C(N)=O)cc1 (stereo unspecified)	none
COc1ccc(N(CC(=O)NCCSCc2ccc(Cl)cc2)S(C)(=O)=O)cc1Cl	EBI2 antag 45.6 | EBI2 conf inactive | EBI2 agonist inactive | bGal counter inactive

From PubChem
